This is an account of results in ChEMBL document CHEMBL3259682, “Synthesis, β-haematin inhibition, and in vitro antimalarial testing of isocryptolepine analogues: SAR study of indolo[3,2-c]quinolines with various substituents at C2, C6, and N11” (Bioorg Med Chem, 2014).

SMILES strings stand for the structures.

The nature of series [1]: Selectivity index, ratio of IC50 for rat L6 cells to IC50 for chloroquine/pyrimethamine-resistant Plasmodium falciparum K1. It counts as toxicity, cell-based. Conditions: read-out: Ratio IC50.
The subject of series [2] is Plasmodium berghei. Description: Antimalarial activity against Plasmodium berghei infected in Swiss mouse assessed as reduction in parasitemia at 50 mg/kg, ip qd administered for 4 days measured on day 4 post last dose by FACS analysis relative to control. It counts as functional. More on the design: scale not given: the % may be the effect or the level left. The settings on record: route intraperitoneal. The method, boiled down: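 Plasmodium berghei-infected mice, standard '4 Day Test'. Parasitaemia measured by FACS. Activity is the difference between mean percent parasitaemia of control (n = 5 mice) and treated groups, expressed as a percentage of control.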

For series [3], the system named is Plasmodium falciparum. Briefly: Antimalarial activity against erythrocytic stage of chloroquine/pyrimethamine-resistant Plasmodium falciparum K1 after 48 hrs by [3H]-hypoxanthine incorporation assay. The class given is functional, organism-based. In outline: (§1)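 Chloroquine/pyrimethamine-resistant K1 and drug-susceptible NF54 P. falciparum were grown in hypoxanthine-free RPMI 1640 with HEPES, NaHCO₃, neomycin and Albumax, in human A⁺ erythrocytes at 2.5% haematocrit and 0.3% parasitaemia. DMSO stocks were 10 mg/mL, tested in eleven 3-fold dilutions under 4% CO₂/3% O₂/93% N₂. ³H-hypoxanthine was added at 48 h, then 24 h more before filter harvest. IC₅₀ is the mean of two assays; RI = K1/NF54 IC₅₀.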

Series [4] can be described thus: Resistance index, ratio of IC50 for chloroquine/pyrimethamine-resistant Plasmodium falciparum K1 to IC50 for erythrocytic stage of chloroquine-sensitive Plasmodium falciparum NF54. It counts as functional. In outline:
as §1

The subject of series [5] is Plasmodium falciparum. Description: Antimalarial activity against erythrocytic stage of chloroquine-sensitive Plasmodium falciparum NF54 after 48 hrs by [3H]-hypoxanthine incorporation assay. It counts as functional, organism-based. The method, boiled down:
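³H-hypoxanthine incorporation against P. falciparum NF54. DMSO stocks at 10 mg/mL were added to cultures in hypoxanthine-free RPMI 1640 with HEPES, NaHCO₃, neomycin and Albumax, using human A⁺ red cells at 2.5% haematocrit and 0.3% parasitaemia. Eleven 3-fold serial dilutions were tested. Incubation was under 4% CO₂/3% O₂/93% N₂. ³H-hypoxanthine was added after 48 h, followed by a further 24 h. Cells were harvested onto glass-fibre filters. IC₅₀ is the mean of two independent assays.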

In series [6] the test system is Plasmodium berghei. Description: Antimalarial activity against Plasmodium berghei infected in Swiss mouse assessed as survival at 50 mg/kg, ip qd administered for 4 days measured on day 4 post last dose. It counts as functional. The settings on record: route intraperitoneal.
Series [7] in a line: Binding affinity to haematin assessed as inhibition of beta-haematin formation after 5 to 6 hrs by pyridine-ferrichrome-based method. The method, boiled down: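 Detergent (NP-40) mediated β-haematin formation assay, run manually. Compounds came from 20, 2 and 0.4 mM DMSO stocks, tested at 0–1000 µM final. Haematin was 100 µM final in 0.5 M acetate buffer, pH 4.8. Incubation was 5–6 h at 37 °C. Read-out used the pyridine-ferrichrome method with UV–vis absorbance. IC₅₀ came from sigmoidal dose–response fits.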

Series [8] is described as follows: Selectivity index, ratio of IC50 for rat L6 cells to IC50 for erythrocytic stage of chloroquine-sensitive Plasmodium falciparum NF54. The class given is toxicity, cell-based. Conditions: read-out: Ratio IC50. In outline:
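Selectivity index is the L6 cytotoxicity IC₅₀ divided by the NF54 antiplasmodial IC₅₀. Each IC₅₀ is the mean of two independent assays.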

The subject of the next series is L6. Description: Cytotoxicity against rat L6 cells after 70 hrs by Alamar Blue assay. The class given is functional, cell-based. The settings on record: L6, 70 h. In outline:
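Rat skeletal myoblast L6 cells, 4000 per well, in RPMI 1640 with 1% L-glutamine and 10% fetal bovine serum. Eleven 3-fold serial drug dilutions were tested. Alamar Blue was added for a final 2 h. Fluorescence was read at excitation 536 nm and emission 588 nm. IC₅₀ is the mean of two independent assays.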
(In general: The colour change of resazurin is a common sign of viable cells or microbes.)

As for `CC(C)(CNC(=O)Nc1ccccc1)CNc1nc2ccc(Cl)cc2c2[nH]c3ccccc3c12`, the selectivity ratio in [1] is 236; in series [8], 378. Moreover, the Activity in the series with Plasmodium berghei [2] was 38%. The IC50 – broadly, the concentration at which inhibition is half-maximal – with Plasmodium falciparum [3] is 16.9 nM; in the series with Plasmodium falciparum [5], 10.6 nM; in series [7], 11700 nM; in the series with L6, 4000 nM. Also, the Ratio IC50 in series [4] stood at 1.6. The Survival in the series with Plasmodium berghei [6] was 4 days.

Take `O=C(NCCCNc1nc2ccccc2c2[nH]c3ccccc3c12)Nc1ccccc1`: the selectivity ratio in series [1] came to 21.5; in series [8] it was 480. Besides, the IC50 was 53.7 nM in the series with Plasmodium falciparum [3], 2.4 nM in the series on Plasmodium falciparum [5], 23900 nM in series [7] and 1150 nM with L6. For the same compound, the Ratio IC50 in series [4] was 22.4.

On to `O=S(=O)(NCCCNc1nc2ccccc2c2[nH]c3ccccc3c12)c1ccccc1`, for which the selectivity ratio in [1] worked out at 8.7; in series [8] it was 11.3. Further, the IC50 came out at 92.9 nM in the series on Plasmodium falciparum [3], 72 nM in the series on Plasmodium falciparum [5], 24200 nM in series [7] and 811 nM in the series with L6. Further, the Ratio IC50 in series [4] is 1.3.

Take `O=C(NCCCNc1nc2ccc(F)cc2c2[nH]c3ccccc3c12)Nc1ccccc1`: the selectivity ratio in [1] was found to be 30.6; in series [8], 58.5. The IC50 turned out to be 49.2 nM with Plasmodium falciparum [3], 25.7 nM in the series with Plasmodium falciparum [5], 22700 nM in [7] and 1500 nM in the series with L6. The Ratio IC50 in [4] was 1.9.
